Data reported in ChEMBL document CHEMBL2434928, “New derivatives of salicylamides: Preparation and antimicrobial activity against various bacterial species” (2013).
In brackets after ≈: the same amount, converted by molar mass.

Experiments:
Assay type in all cases: functional
Pasteurella multocida = test: Antimicrobial activity against Pasteurella multocida clinical isolate after 24 hrs by broth microdilution method
In short: (§1)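 Broth microdilution MIC in Mueller–Hinton broth, per modified NCCLS guidelines. Strains were grown on nutrient agar with 5% ovine blood. Colonies were suspended in PBS (pH 7.2–7.3), adjusted to 0.5 McFarland, then diluted 1:20 in MH broth. Compounds were in DMSO, ≤2.5% final. Drug-free, sterility and DMSO controls were included.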

Clostridium perfringens = test: Antimicrobial activity against Clostridium perfringens CNCTC 5770 after 24 hrs by broth microdilution method; conditions: CNCTC 5770, 24 h
In short: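 Colonies grown on blood agar (nutrient agar, 5% ovine blood) were suspended in PBS pH 7.2–7.3, set to 0.5 McFarland, and diluted 1:20 in MH broth for the final inoculum. Compounds were in DMSO (≤2.5% final), tested by NCCLS-modified microdilution with drug-free, sterility and DMSO controls.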

Staphylococcus aureus [1] = test: Antimicrobial activity against methicillin-resistant Staphylococcus aureus 3202 after 24 hrs by broth microdilution method; conditions: Staphylococcus aureus, 3202, 24 h
In short: (§2)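 Colonies grown on nutrient agar with 5% ovine blood were suspended in PBS (pH 7.2–7.3), adjusted to 0.5 McFarland, and diluted 1:20 in Mueller–Hinton broth. Compounds were dissolved in DMSO (final ≤2.5%) and tested by NCCLS-modified broth microdilution with drug-free, sterility and broth+DMSO controls.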

Staphylococcus aureus [2] = test: Antimicrobial activity against methicillin-resistant Staphylococcus aureus 630 after 24 hrs by broth microdilution method; conditions: Staphylococcus aureus, 630, 24 h; in short: as §2
Staphylococcus aureus [3] = test: Antimicrobial activity against methicillin-resistant Staphylococcus aureus 63718 after 24 hrs by broth microdilution method; conditions: Staphylococcus aureus, 63718, 24 h; in short: as §2
Bacillus cereus = test: Antimicrobial activity against Bacillus cereus ATCC 14579 after 24 hrs by broth microdilution method; conditions: ATCC 14579, 24 h; in short: as §1
Staphylococcus aureus [4] = test: Antimicrobial activity against Staphylococcus aureus ATCC 29213 after 24 hrs by broth microdilution method; conditions: ATCC 29213, 24 h; in short: as §1
Mycobacterium kansasii = test: Antimycobacterial activity against Mycobacterium kansasii DSM 44162 after 7 days; conditions: DSM 44162, 168 h
In short: (§3)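 MIC by broth microdilution in Middlebrook 7H9 with ADC enrichment. Compounds were dissolved in DMSO. Inoculum: colonies in sterile water adjusted to 0.5 McFarland, then diluted 1:1000 in sterile water. Drug-free, sterility and medium+DMSO controls were included. Wells were read visually after static incubation in the dark.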

Mycobacterium marinum = test: Antimycobacterial activity against Mycobacterium marinum CAMP 5644 after 21 days; conditions: CAMP 5644, 504 h; in short: as §3
[5] = tested on: Mycolicibacterium smegmatis; test: Antimycobacterial activity against Mycobacterium smegmatis ATCC 700084 after 3 days; conditions: ATCC 700084, 72 h
In short: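 Middlebrook 7H9 plus ADC broth microdilution MIC, with compounds in DMSO. Colonies were suspended in sterile water to 0.5 McFarland, then diluted 1:1000 in sterile water. Drug-free, sterility and DMSO controls were included. The visual read followed 3 days of static aerobic incubation at 37 °C in darkness.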

SMILES | MIC (Pasteurella multocida) [µM] | MIC (Clostridium perfringens) [µM] | MIC (Staphylococcus aureus [1]) [µM] | MIC (Staphylococcus aureus [2]) [µM] | MIC (Staphylococcus aureus [3]) [µM] | MIC (Bacillus cereus) [µM] | MIC (Staphylococcus aureus [4]) [µM] | MIC (Mycobacterium kansasii) [µM] | MIC (Mycobacterium marinum) [µM] | MIC [5] [µM]
O=C(Nc1ccc(Cl)c(Cl)c1)c1cc(Cl)ccc1O | 0.19 (≈ 0.0601 µg/mL) | 0.03 (≈ 0.0095 µg/mL) | 0.77 (≈ 0.244 µg/mL) | 0.77 (≈ 0.244 µg/mL) | 0.77 (≈ 0.244 µg/mL) | 0.09 (≈ 0.0285 µg/mL) | 0.79 (≈ 0.25 µg/mL) | – | – | –
O=C(Nc1ccccc1)c1cc(Cl)ccc1O | 1.01 (≈ 0.25 µg/mL) | > 1030 | 16.1 (≈ 4 µg/mL) | 16.1 (≈ 4 µg/mL) | 32.3 (≈ 8 µg/mL) | 32.3 (≈ 8 µg/mL) | 16.1 (≈ 4 µg/mL) | 16.1 (≈ 4 µg/mL) | 64.6 (≈ 16 µg/mL) | 64.6 (≈ 16 µg/mL)
O=C(Nc1ccc(Cl)c(Cl)c1)c1ccc(Cl)cc1O | 0.2 (≈ 0.0633 µg/mL) | 0.2 (≈ 0.0633 µg/mL) | 0.05 (≈ 0.0158 µg/mL) | 0.03 (≈ 0.0095 µg/mL) | 0.05 (≈ 0.0158 µg/mL) | ≤ 0.03 | 0.03 (≈ 0.0095 µg/mL) | 3.16 (≈ 1 µg/mL) | 3.16 (≈ 1 µg/mL) | 12.6 (≈ 4 µg/mL)
O=C(Nc1ccc([N+](=O)[O-])cc1)c1cc(Cl)ccc1O | 0.03 (≈ 0.00878 µg/mL) | 1.71 (≈ 0.5 µg/mL) | 1.71 (≈ 0.5 µg/mL) | 0.85 (≈ 0.249 µg/mL) | 1.71 (≈ 0.5 µg/mL) | 0.85 (≈ 0.249 µg/mL) | 0.85 (≈ 0.249 µg/mL) | ≤ 0.43 | 3.42 (≈ 1 µg/mL) | 13.7 (≈ 4 µg/mL)
O=C(Nc1ccc(Cl)cc1)c1cc(Cl)ccc1O | 3.54 (≈ 0.999 µg/mL) | 14.2 (≈ 4 µg/mL) | 56.7 (≈ 16 µg/mL) | 28.4 (≈ 8 µg/mL) | 56.7 (≈ 16 µg/mL) | 14.2 (≈ 4 µg/mL) | 28.4 (≈ 8 µg/mL) | 7.08 (≈ 2 µg/mL) | 7.08 (≈ 2 µg/mL) | 28.4 (≈ 8 µg/mL)
O=C(Nc1ccc(Br)cc1)c1cc(Cl)ccc1O | 0.19 (≈ 0.062 µg/mL) | 3.06 (≈ 0.999 µg/mL) | 0.76 (≈ 0.248 µg/mL) | 0.76 (≈ 0.248 µg/mL) | 0.76 (≈ 0.248 µg/mL) | 0.38 (≈ 0.124 µg/mL) | 0.76 (≈ 0.248 µg/mL) | 6.12 (≈ 2 µg/mL) | 12.2 (≈ 4 µg/mL) | 24.5 (≈ 8 µg/mL)
O=C(Nc1ccc(C(F)(F)F)cc1)c1cc(Cl)ccc1O | 0.2 (≈ 0.0631 µg/mL) | 1.58 (≈ 0.499 µg/mL) | 0.2 (≈ 0.0631 µg/mL) | 0.2 (≈ 0.0631 µg/mL) | 0.1 (≈ 0.0316 µg/mL) | 0.1 (≈ 0.0316 µg/mL) | 0.03 (≈ 0.00947 µg/mL) | 1.58 (≈ 0.499 µg/mL) | ≤ 0.4 | 12.7 (≈ 4 µg/mL)
COc1ccc(NC(=O)c2cc(Cl)ccc2O)cc1 | 28.8 (≈ 8 µg/mL) | > 921 | > 921 | > 921 | > 921 | > 921 | > 921 | – | – | –
COc1ccc(NC(=O)[C@@H](NC(=O)c2cc(Cl)ccc2O)C(C)C)cc1 | > 679 | > 679 | > 679 | > 679 | > 679 | > 679 | > 679 | – | – | –
Cc1ccc(NC(=O)[C@H](C)NC(=O)c2cc(Cl)ccc2O)cc1 | > 769 | > 769 | > 769 | > 769 | > 769 | > 769 | > 769 | – | – | –
CC(C)[C@H](NC(=O)c1cc(Cl)ccc1O)C(=O)Nc1ccc(C(F)(F)F)cc1 | > 617 | 4.82 (≈ 2 µg/mL) | 4.82 (≈ 2 µg/mL) | 4.82 (≈ 2 µg/mL) | 9.64 (≈ 4 µg/mL) | 2.41 (≈ 1 µg/mL) | 4.82 (≈ 2 µg/mL) | 38.6 (≈ 16 µg/mL) | 77.1 (≈ 32 µg/mL) | 77.1 (≈ 32 µg/mL)
CC(C)[C@H](NC(=O)c1ccc(Cl)cc1O)C(=O)Nc1ccc(Br)cc1 | > 601 | 9.39 (≈ 4 µg/mL) | 9.39 (≈ 4 µg/mL) | 9.39 (≈ 4 µg/mL) | 18.8 (≈ 8 µg/mL) | 2.34 (≈ 0.996 µg/mL) | 9.39 (≈ 4 µg/mL) | 75.2 (≈ 32 µg/mL) | 150 (≈ 63.9 µg/mL) | 150 (≈ 63.9 µg/mL)
CC(C)[C@H](NC(=O)c1ccc(Cl)cc1O)C(=O)Nc1ccc(Cl)c(Cl)c1 | > 615 | 38.5 (≈ 16 µg/mL) | 2.4 (≈ 0.998 µg/mL) | 2.4 (≈ 0.998 µg/mL) | 4.81 (≈ 2 µg/mL) | 1.2 (≈ 0.499 µg/mL) | 2.4 (≈ 0.998 µg/mL) | 77 (≈ 32 µg/mL) | 77 (≈ 32 µg/mL) | 77 (≈ 32 µg/mL)
